From ChEMBL document CHEMBL4339200, “Structure-based Discovery of Phenyl (3-Phenylpyrrolidin-3-yl)sulfones as Selective, Orally Active RORγt Inverse Agonists” (ACS Med Chem Lett, 2019)
The source made the active and inactive calls. The calls are words filed in the database; no cut-off is given here.

Tests used:
[1] = molecular target: T1, Cytochrome P450 1A2 (Homo sapiens, UniProt P05177); experiment: Inhibition of CYP1A2 (unknown origin); type: ADME
T1 sequence (P05177 whole entry): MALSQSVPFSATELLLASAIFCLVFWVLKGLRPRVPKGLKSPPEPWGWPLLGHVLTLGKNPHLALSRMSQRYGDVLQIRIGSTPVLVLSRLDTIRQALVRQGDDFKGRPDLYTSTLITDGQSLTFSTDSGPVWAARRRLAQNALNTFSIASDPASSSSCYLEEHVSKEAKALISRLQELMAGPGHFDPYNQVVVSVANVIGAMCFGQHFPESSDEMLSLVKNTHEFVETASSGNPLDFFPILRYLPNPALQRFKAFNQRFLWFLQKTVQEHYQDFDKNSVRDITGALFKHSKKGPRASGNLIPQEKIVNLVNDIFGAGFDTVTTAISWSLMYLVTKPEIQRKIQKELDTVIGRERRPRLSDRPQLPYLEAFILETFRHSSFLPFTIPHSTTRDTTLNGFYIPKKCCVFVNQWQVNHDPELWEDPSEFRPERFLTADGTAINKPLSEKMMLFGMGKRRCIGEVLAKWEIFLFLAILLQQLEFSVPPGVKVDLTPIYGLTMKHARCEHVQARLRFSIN

[2] = test system: Mus musculus; experiment: Inhibition of IL2/IL23-induced IL6 production in po bid dosed C57BL/6 mouse treated 30 mins prior to 24 hrs IL2 challenge followed by IL2/IL23 addition at 0,7 and 23 hrs measured after 7 hrs post last IL2/IL23 challenge; type: functional, organism-based
How it was run: (§1)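 Naive mice were challenged three times with IL-2 plus IL-23 (first at 0 and 7 h) and dosed orally bid at 5, 15 or 50 mg/kg. Serum cytokines were measured 7 h after the final IL-2/IL-23 administration. An anti-IL-23 antibody served as positive control.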

[3] = molecular target: T2, PXR (NR1I2) (Homo sapiens, UniProt O75469); experiment: Transactivation of PXR in human HepG2 cells relative to rifampicin; type: ADME, cell-based; settings: read-out: %max
T2 sequence (O75469 whole entry): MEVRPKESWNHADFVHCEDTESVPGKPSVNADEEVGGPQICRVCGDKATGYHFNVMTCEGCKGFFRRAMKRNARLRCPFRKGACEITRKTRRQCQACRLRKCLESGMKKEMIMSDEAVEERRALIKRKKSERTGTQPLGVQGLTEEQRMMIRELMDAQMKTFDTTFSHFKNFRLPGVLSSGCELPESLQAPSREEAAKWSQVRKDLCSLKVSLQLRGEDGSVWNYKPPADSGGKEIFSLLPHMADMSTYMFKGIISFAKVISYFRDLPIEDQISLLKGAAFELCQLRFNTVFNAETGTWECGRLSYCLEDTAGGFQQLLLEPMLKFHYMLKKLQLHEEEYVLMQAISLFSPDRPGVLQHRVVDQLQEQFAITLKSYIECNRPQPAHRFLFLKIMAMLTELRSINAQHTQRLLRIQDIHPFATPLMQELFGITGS

[4] = molecular target: T3, Oxysterols receptor LXR-alpha (Homo sapiens, UniProt Q13133); experiment: Agonist activity at LXRalpha (unknown origin) expressed in African green monkey CV1 cells; type: cell-based
T3 sequence (Q13133 whole entry): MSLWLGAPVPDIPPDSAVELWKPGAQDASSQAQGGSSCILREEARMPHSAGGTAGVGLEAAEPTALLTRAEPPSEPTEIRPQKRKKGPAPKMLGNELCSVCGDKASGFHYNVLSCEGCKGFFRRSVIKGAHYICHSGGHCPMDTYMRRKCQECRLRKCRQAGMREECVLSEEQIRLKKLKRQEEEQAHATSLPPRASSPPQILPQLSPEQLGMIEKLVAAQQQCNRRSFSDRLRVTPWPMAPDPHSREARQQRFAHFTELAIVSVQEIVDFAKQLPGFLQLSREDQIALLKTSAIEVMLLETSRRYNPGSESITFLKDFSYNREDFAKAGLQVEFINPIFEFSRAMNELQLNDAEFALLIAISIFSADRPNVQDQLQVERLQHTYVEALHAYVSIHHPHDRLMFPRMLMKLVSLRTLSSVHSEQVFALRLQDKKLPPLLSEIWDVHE

[5] = AUC in Balb/c mouse at 2 mg/kg, iv; type: ADME, organism-based; settings: in vivo
How it was run: (§2)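 Balb/c mice given a single intravenous dose of 2 mg/kg or an oral dose of 10 mg/kg. Plasma exposure was followed to derive Cmax, Tmax, AUC, t1/2, clearance, Vss and oral bioavailability (F).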

[6] = molecular target: Cytochrome P450 2D6 (Homo sapiens, UniProt P10635); experiment: Inhibition of CYP2D6 (unknown origin); type: ADME
[7] = molecular target: Cytochrome P450 2C19 (Homo sapiens, UniProt P33261); experiment: Inhibition of CYP2C19 (unknown origin); type: ADME
[8] = Half life in Balb/c mouse at 2 mg/kg, iv; type: ADME, organism-based; settings: in vivo; how it was run: as §2
[9] = Tmax in Balb/c mouse at 10 mg/kg, po; type: ADME, organism-based; settings: in vivo; how it was run: as §2
[10] = test system: Mus musculus; experiment: Inhibition of IL2/IL23-induced IL17F production in C57BL/6 mouse at 15 mg/kg, po bid treated 30 mins prior to 24 hrs IL2 challenge followed by IL2/IL23 addition at 0,7 and 23 hrs measured after 7 hrs post last IL2/IL23 challenge relative to control; type: functional; settings: C57BL/6, po; how it was run: as §1
[11] = Protein binding in human plasma assessed as unbound fraction; type: ADME, cell-free
[12] = molecular target: T4, Nuclear receptor ROR-beta (Homo sapiens) (UniProt Q92753); experiment: Inverse agonist activity at GAL4-fused RORbeta LBD (200 to 559 residues) (unknown origin) expressed in human Jurkat cells measured after 18 hrs by native IL17 promoter driven steady-glo luciferase assay; type: cell-based
T4 sequence (whole entry): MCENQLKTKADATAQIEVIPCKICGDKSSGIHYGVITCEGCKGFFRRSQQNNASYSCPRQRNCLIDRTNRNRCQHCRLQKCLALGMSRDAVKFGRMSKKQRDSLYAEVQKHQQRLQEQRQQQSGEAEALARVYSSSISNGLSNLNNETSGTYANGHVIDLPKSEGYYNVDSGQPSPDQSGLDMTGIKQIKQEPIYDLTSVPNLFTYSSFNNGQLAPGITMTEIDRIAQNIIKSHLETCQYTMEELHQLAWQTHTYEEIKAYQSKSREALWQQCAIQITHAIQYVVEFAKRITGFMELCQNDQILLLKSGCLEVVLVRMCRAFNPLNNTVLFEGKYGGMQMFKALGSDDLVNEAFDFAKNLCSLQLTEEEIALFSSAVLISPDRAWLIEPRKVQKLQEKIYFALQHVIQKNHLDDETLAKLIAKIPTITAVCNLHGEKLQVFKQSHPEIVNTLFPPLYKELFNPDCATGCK

[13] = AUC in Balb/c mouse at 10 mg/kg, po; type: ADME, organism-based; settings: in vivo; how it was run: as §2
[14] = molecular target: Cytochrome P450 3A4 (Homo sapiens, UniProt P08684); experiment: Inhibition of CYP3A4 (unknown origin); type: ADME
[15] = test system: Mus musculus; experiment: Inhibition of IL2/IL23-induced IL22 production in po bid dosed C57BL/6 mouse treated 30 mins prior to 24 hrs IL2 challenge followed by IL2/IL23 addition at 0,7 and 23 hrs measured after 7 hrs post last IL2/IL23 challenge; type: functional, organism-based; how it was run: as §1

Cytochrome P450 3A4, sequence (P08684 whole entry): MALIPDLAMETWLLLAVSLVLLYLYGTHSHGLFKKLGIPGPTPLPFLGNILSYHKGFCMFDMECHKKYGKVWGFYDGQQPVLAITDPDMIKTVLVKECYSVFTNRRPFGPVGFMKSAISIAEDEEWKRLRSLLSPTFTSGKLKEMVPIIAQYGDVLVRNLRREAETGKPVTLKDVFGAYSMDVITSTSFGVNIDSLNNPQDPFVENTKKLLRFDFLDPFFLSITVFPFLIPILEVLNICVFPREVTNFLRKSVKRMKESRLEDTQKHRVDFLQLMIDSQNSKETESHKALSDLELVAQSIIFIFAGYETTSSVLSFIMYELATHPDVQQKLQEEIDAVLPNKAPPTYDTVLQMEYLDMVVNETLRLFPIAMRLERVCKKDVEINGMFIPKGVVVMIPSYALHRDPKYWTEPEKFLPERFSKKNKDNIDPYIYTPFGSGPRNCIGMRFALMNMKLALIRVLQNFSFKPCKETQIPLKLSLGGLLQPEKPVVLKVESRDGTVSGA
Cytochrome P450 2C19, sequence (P33261 whole entry): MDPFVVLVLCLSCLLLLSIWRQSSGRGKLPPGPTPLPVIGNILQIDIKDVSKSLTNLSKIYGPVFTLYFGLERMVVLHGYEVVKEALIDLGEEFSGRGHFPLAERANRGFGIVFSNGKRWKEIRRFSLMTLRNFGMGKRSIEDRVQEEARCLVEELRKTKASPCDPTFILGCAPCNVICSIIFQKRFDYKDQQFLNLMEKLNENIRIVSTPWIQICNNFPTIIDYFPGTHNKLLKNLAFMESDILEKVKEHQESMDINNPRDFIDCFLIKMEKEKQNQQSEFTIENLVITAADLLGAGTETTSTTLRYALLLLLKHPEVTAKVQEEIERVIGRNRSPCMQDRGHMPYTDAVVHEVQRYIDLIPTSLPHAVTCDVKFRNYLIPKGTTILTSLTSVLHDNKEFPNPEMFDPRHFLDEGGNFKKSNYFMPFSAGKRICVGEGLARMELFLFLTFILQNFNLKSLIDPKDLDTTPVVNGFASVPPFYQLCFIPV
Cytochrome P450 2D6, sequence (P10635 whole entry): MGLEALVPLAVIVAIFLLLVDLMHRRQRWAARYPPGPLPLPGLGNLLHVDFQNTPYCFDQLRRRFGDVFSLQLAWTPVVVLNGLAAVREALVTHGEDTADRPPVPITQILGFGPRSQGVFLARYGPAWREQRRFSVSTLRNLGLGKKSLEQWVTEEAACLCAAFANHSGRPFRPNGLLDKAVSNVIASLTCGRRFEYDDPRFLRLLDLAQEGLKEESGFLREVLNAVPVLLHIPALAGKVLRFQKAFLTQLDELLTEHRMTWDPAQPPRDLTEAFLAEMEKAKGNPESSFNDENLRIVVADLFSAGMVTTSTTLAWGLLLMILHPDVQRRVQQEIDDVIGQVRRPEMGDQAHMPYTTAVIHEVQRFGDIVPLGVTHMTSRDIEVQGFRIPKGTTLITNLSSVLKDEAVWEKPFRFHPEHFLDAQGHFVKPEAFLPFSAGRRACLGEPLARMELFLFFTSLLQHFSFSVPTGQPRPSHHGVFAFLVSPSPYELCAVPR

## O=C(O)[C@H]1CC[C@H](C(=O)N2CC[C@](c3ccc(C(F)(C(F)(F)F)C(F)(F)F)cc3)(S(=O)(=O)c3ccc(F)cc3)C2)CC1
[1]
  IC50: > 20 µM
[2]
  inhibition: Dose-dependent effect
[3]
  Emax: 18%
[4]
  EC50: > 7.5 µM
[5]
  AUC: 7.4 µM·h
[6]
  IC50: > 20 µM
[7]
  IC50: > 20 µM
[8]
  half-life: 7.2 h
[9]
  Tmax: 2 h
[10]
  inhibition in vivo at 15 mg/kg: 77%
[11]
  fraction unbound: 0.037
[12]
  Activity: inactive
[13]
  AUC: 36.6 µM·h
[14]
  IC50: > 20 µM
[15]
  inhibition: Dose-dependent effect
